Most compounds without a hit are left out; they make up all but 2.1% or so of the library.
CXCR6 block: blocks human CXCR6 beta-arrestin recruitment | O00574 | CHO-K1 PathHunter CXCR6 beta-arrestin, luminescence | inhibition, % at 20 µM | 360,000 compounds, 0.36% hits; in the data active = inhibition above about 34%, passing the limit was not always enough;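 note: antagonist mode with CXCL16 agonist at 10 nM final; 0% = 10 nM CXCL16 with DMSO and 100% = unstimulated wells without agonist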
CCR6 antagonist: CCR6 (human) receptor antagonism; AID 493098; CHO-K1 CCR6 PathHunter beta-arrestin, luminescence, CCL20-stimulated; 340,000 compounds, 0.49% hits; inhibition, % at 20 µM;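 active = compounds whose inhibition of the agonist-driven luminescence signal at 20 µM reaches about 50%, limit read from the data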;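 note: cells stimulated with CCL20 at 14 nM final; plate controls were DMSO with CCL20 for no effect and DMSO without agonist for full effect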
EBI2 block: antagonists of human EBI2 receptor. 360,000 compounds, 0.81% hits. P32249. inhibition, % at 5 µM. EBI2 beta-arrestin recruitment, luminescence, 7a,25-OHC stimulated; in the data active = inhibition above about 38%;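 note: enzyme fragment complementation signal reports receptor beta-arrestin coupling in cells; 0% = agonist plus DMSO wells and 100% = wells without agonist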
Target sequence (P32249 whole entry, looked up, the tested form may be a part): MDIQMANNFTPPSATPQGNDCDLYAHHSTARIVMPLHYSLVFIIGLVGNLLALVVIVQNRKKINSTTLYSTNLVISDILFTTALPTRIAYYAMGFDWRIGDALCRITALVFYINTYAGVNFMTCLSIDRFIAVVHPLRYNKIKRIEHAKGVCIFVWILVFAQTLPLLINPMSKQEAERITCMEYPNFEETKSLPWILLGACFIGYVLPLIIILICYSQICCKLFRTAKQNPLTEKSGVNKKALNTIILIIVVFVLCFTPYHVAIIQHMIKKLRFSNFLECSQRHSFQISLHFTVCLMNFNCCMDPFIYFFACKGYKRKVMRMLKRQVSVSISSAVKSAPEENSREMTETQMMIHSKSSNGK
APJ agonist: APJ receptor agonism | activation, % at 20 µM | 330,000 compounds, 0.11% hits | CHO-K1 APJ PathHunter beta-arrestin, luminescence; 0% DMSO wells, 100% apelin | P35414;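 active = activation more than six SD over the plate average, tested at 20 µM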;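 note: 0% = DMSO alone and 100% = apelin-13 at 10 nM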
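Incubation: overnight seeding, 90 min compound at 25 °C, 1 h detection; test system: PathHunter CHO-K1 APJ (AGTRL-1) beta-arrestin reporter cells; amount: 1000 cells/well; doses: one dose, 20 µM compound, 1% DMSO; measured by: beta-gal luminescence; measure: agonist-driven arrestin binding to APJ; benchmarks: negative DMSO alone, positive Apelin-13 at 10 nM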
m5-HT2A agonist: activates the mouse 5-HT2A serotonin receptor. CHO-K1 mHTR2A beta-arrestin complementation, luminescence; percent of 30 µM serotonin response. activation, % at 7.6 µM. 360,000 compounds, 0.66% hits. AID 624169;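 active = activation above a run cutoff, the mean activation of all tested compounds plus 3 SD, cut at about 14% in these data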;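 note: 0% = plate median of compound wells and 100% = 30 µM serotonin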
APJ antag: APJ receptor antagonism. P35414. CHO-K1 APJ beta-arrestin complementation, luminescence. inhibition, % at 20 µM. 330,000 compounds, 0.32% hits. AID 2521;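 active = inhibition above about 40% at 20 µM, limit read from the data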;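 note: cells challenged with 10 nM apelin-13 agonist together with compound; plate controls were apelin-13 plus DMSO wells for no effect and DMSO wells lacking apelin-13 for full effect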
EBI2 conf: confirmation of human EBI2 receptor antagonists | 2,400 compounds, 29% hits | EBI2 beta-arrestin luminescence, 7a,25-OHC antagonism | inhibition, % at 5 µM | shares compounds with EBI2 block;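 active = inhibition of at least 50%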
EBI2 ag: EBI2 agonism counter-screen | shares compounds with EBI2 block | EBI2-expressing cells, agonist mode, luminescence, 60 min; 0% vehicle, 100% 7α,25-dihydroxycholesterol control | activation, % at 5 µM | 2,400 tested, under 10 active | AID 652000;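 active = activation of at least 50%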
bGal cs: counter-screen for EBI2 antagonists: E. coli beta-galactosidase inhibition; inhibition, % at 5 µM; 2,400 compounds, 1% hits; shares compounds with EBI2 block; purified beta-galactosidase, luminescent Galacton Star, 15 min;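 active = replicate-average signal at least 3 plate SD below neutral wells, shown as high inhibition, flagging enzyme-inhibiting false positives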;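 note: 0% = DMSO wells with enzyme and 100% = wells lacking enzyme; higher means stronger loss of beta-gal luminescence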
Starred values were filed as active, the others as inactive.

`Cc1ccc(/C=N/NC(=O)CNC(=O)c2ccc(S(=O)(=O)N(C)C)cc2)cc1` gave CXCR6 block -3.1, CCR6 antagonist 1.5, EBI2 block 45.5*, APJ agonist -0.7, m5-HT2A agonist -0.5, APJ antag -2.9, EBI2 conf 29.5, EBI2 ag 0.5 and bGal cs 7.4.
For Cc1ccc(NC(=S)Nc2ccc3cn[nH]c3c2)cc1C the results were CXCR6 block 8.0, CCR6 antagonist 2.2, EBI2 block -12.6, APJ agonist -2.3, m5-HT2A agonist 2.5 and APJ antag -7.7.
`CC(C)Cn1c(N)c(C(=O)CSc2ncccn2)c(=O)n(C)c1=O` gave CXCR6 block -8.3, CCR6 antagonist 3.1, EBI2 block -12.5, APJ agonist -5.5, m5-HT2A agonist 1.7 and APJ antag 6.4.
COc1ccc(NC(=O)CN(C)C(=O)c2ccc3c(c2)CC(c2ccccc2)OC3=O)cc1 (centres undefined) was read as CXCR6 block -7.6, EBI2 block 49.0*, m5-HT2A agonist -0.8, EBI2 conf 16.1, EBI2 ag -0.4 and bGal cs -12.2.
Screening COc1ccc([C@H]2CN(c3ccc(OC)cc3)C(=O)[C@@H]2CC(=O)Nc2ccccc2)cc1 returned CXCR6 block 14.1, EBI2 block 46.4*, m5-HT2A agonist -0.2, EBI2 conf 52.5*, EBI2 ag -0.7 and bGal cs -14.2.
CNc1ccc(C(=O)N2CCN(S(=O)(=O)c3ccc4c(c3)OCCCO4)CC2)cc1[N+](=O)[O-] was read as CXCR6 block 6.8, CCR6 antagonist 17.2, EBI2 block 47.5*, APJ agonist -2.9, m5-HT2A agonist 3.3, APJ antag 29.6, EBI2 conf 29.2, EBI2 ag 1.2 and bGal cs 7.7.
Screening O=C(NC(c1ccc(F)cc1)c1ccc2ccccc2n1)C1CCN(CCOc2ccc(Cl)cc2Cl)CC1 (centres undefined) returned CXCR6 block 4.0, EBI2 block 63.9*, m5-HT2A agonist -2.5, EBI2 conf 46.8, EBI2 ag 0.3 and bGal cs 1.5.
For CCCCN1C(=O)CC(SC2CC(=O)N(CCCC)C2=O)C1=O (centres undefined) the results were CXCR6 block 7.7, CCR6 antagonist 21.8, EBI2 block 4.9 and m5-HT2A agonist -5.9.
`S=C1NC[C@H](CC2CCCCC2)N1CCc1cccc2ccccc12` gave CXCR6 block -2.0, CCR6 antagonist 20.6, EBI2 block 51.4*, APJ agonist -7.6, m5-HT2A agonist -1.4, APJ antag 4.9, EBI2 conf 19.6, EBI2 ag 1.0 and bGal cs 7.6.
Screening CC(=O)c1nn(-c2ccc(Br)cc2)cc1C(=O)c1ccccc1 returned CXCR6 block -1.1, CCR6 antagonist 4.8, EBI2 block 52.2*, APJ agonist -5.1, m5-HT2A agonist 1.8, APJ antag 9.8, EBI2 conf 42.6, EBI2 ag -0.4 and bGal cs 8.4.
For Cc1ccc2nc3n(c(=O)c2c1)-c1cc2ccccc2cc1C(=O)NC3Cc1ccccc1 (centres undefined) the results were CXCR6 block 8.5, EBI2 block 54.1*, m5-HT2A agonist 0.4, EBI2 conf 34.3, EBI2 ag -0.2 and bGal cs -13.6.
Cc1cc(NN)nc(NS(=O)(=O)c2ccccc2Cl)n1 was read as CXCR6 block 1.1, CCR6 antagonist -8.6, EBI2 block -5.9, APJ agonist -1.3, m5-HT2A agonist -3.1 and APJ antag -12.9.
For Cc1ccc(-n2c(C)nnc2SCC(=O)NNC(=O)c2ccco2)cc1 the results were CXCR6 block 31.6, CCR6 antagonist 10.8, EBI2 block -10.9, APJ agonist -1.4, m5-HT2A agonist 1.0 and APJ antag -9.2.
Screening O=C(c1cc2c(s1)-c1ccccc1OC2)N1CCN(c2ccccc2)CC1 returned CXCR6 block -0.4, CCR6 antagonist 2.5, EBI2 block 60.1*, APJ agonist -0.8, m5-HT2A agonist -4.8, APJ antag 18.2, EBI2 conf 54.8*, EBI2 ag -1.2 and bGal cs -14.5.
For Cc1ccc(SCC2(O)CCN(C(=O)c3ccc(Cl)cc3)CC2)cc1 the results were CXCR6 block -8.6, CCR6 antagonist 39.2, EBI2 block 47.1*, APJ agonist 1.9, m5-HT2A agonist -6.7, APJ antag -7.8, EBI2 conf 46.2, EBI2 ag -1.2 and bGal cs -18.6.
Oc1ccc(O)c(C=NNC(=S)NC2CC3CC2C2C=CCC32)c1 (centres undefined) was read as CXCR6 block -3.2, EBI2 block 49.5*, m5-HT2A agonist 9.3, EBI2 conf 24.7, EBI2 ag -0.9 and bGal cs -2.5.
Screening CCC(C)c1ccccc1N1CC(C(=O)Nc2cccc(S(=O)(=O)N3CCOCC3)c2)CC1=O (centres undefined) returned CXCR6 block -2.5, CCR6 antagonist 2.8, EBI2 block -4.3, APJ agonist 9.3, m5-HT2A agonist -1.5 and APJ antag 2.9.
COc1ccccc1N1CCN(C(=O)/C=C/c2cccs2)CC1 was read as CXCR6 block -8.2, CCR6 antagonist -9.9, EBI2 block 47.6*, APJ agonist -4.0, m5-HT2A agonist -2.8, APJ antag -0.2, EBI2 conf 41.4, EBI2 ag 1.9 and bGal cs 1.4.
Screening COc1ccc(CNC(=O)C2CCN(S(=O)(=O)c3ccc(Br)s3)CC2)cc1 returned CXCR6 block 7.2, CCR6 antagonist 20.9, EBI2 block 68.0*, APJ agonist -0.7, m5-HT2A agonist 5.5, APJ antag 4.6, EBI2 conf 32.1, EBI2 ag -1.7 and bGal cs -9.5.
`O=C(COC(=O)C1CCN(S(=O)(=O)c2cccs2)CC1)c1ccc2c(c1)OCCO2` gave CXCR6 block -9.0, CCR6 antagonist 9.9, EBI2 block 1.0, APJ agonist -2.6, m5-HT2A agonist -4.2 and APJ antag 11.6.
For CCN(CC)C(=O)c1ncn2c1c(=O)[nH]c1ccccc12 the results were CXCR6 block 5.1, EBI2 block 0.5 and m5-HT2A agonist 3.0.
COc1ccc(OC)c(C(=O)NC(CC(N)=O)c2ccc(N3CCN(c4ccc(F)cc4)CC3)c([N+](=O)[O-])c2)c1 (centres undefined) was read as CXCR6 block 4.0, CCR6 antagonist 10.3, EBI2 block -12.6, APJ agonist 7.6, m5-HT2A agonist -0.1 and APJ antag 20.4.
